Experimental data from ChEMBL document CHEMBL1140836, “Hybrid angiogenesis inhibitors: synthesis and biological evaluation of bifunctional compounds based on 1-deoxynojirimycin and aryl-1,2,3-triazoles” (Bioorg Med Chem Lett, 2008).
The source made the active and inactive calls. No cut-off for these calls is given here.

How the values were obtained:
[1] = target: T1, Alpha-glucosidase (Geobacillus stearothermophilus, UniProt P94451); experiment: (§1) Inhibition of alpha glucosidase from bacillus stearothermophilus
T1 sequence (P94451 whole entry): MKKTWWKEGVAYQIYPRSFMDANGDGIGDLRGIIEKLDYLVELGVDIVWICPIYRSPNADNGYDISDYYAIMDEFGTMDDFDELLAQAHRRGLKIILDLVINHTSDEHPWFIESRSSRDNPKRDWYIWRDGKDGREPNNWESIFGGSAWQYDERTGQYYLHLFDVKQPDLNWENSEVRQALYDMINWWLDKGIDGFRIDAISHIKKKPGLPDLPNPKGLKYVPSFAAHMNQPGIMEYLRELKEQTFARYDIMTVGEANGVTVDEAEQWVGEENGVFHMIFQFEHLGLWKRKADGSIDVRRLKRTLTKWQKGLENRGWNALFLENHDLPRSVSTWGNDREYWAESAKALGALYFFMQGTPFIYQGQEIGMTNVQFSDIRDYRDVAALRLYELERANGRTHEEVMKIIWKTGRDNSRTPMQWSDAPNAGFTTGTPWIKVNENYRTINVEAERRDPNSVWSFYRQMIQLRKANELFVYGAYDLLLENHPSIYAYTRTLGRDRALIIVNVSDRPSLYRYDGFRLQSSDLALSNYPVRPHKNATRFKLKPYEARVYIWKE

[2] = (§2) Growth inhibition of bovine BAEC by MTT assay; assay type: functional, cell-based; details: Bos taurus
In short: (§3)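 BAECs in RPMI 1640 with 10% heat-inactivated FBS, 3 × 10³ cells/well, seeded overnight, then exposed to compounds (10⁻⁶–10⁻³ M) for 48 h at 37 °C, 5% CO₂. MTT added to 0.5 mg/mL final, 3 h at 37 °C; formazan dissolved in DMSO, absorbance at 570 nm. Quadruplicate wells, experiments repeated at least twice; IC₅₀ determined.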

[3] = test system: BAEC; experiment: as §2; assay type: functional, cell-based; details: Bos taurus; in short: as §3
[4] = test system: BAEC; experiment: Antiangiogenesis activity in bovine BAEC cells assessed as inhibition of tube formation on Matrigel at 0.2 mM; assay type: functional, cell-based; details: Bos taurus
In short: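 BAECs pretreated with compound (0.2 mM) 24 h, harvested, 3 × 10⁴ cells/0.1 ml in RPMI 1640 with 10 ng/mL bFGF plus 0.2 mM compound (controls bFGF only), layered on growth factor–reduced Matrigel polymerized 1 h at 37 °C; 8 h at 37 °C, 5% CO₂. Tubes counted in at least five microscope fields, averaged per field; repeated at least twice.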

[5] = target: T2, Alpha-glucosidase (Geobacillus stearothermophilus) (UniProt P94451); experiment: as §1
T2 sequence (whole entry): T1 sequence (P94451 whole entry)

[6] = target: Methionine aminopeptidase 2 (Homo sapiens) (UniProt P50579); experiment: Inhibition of MetAP2
Sequence of Methionine aminopeptidase 2 (Homo sapiens) (P50579 2-478 limits assumed): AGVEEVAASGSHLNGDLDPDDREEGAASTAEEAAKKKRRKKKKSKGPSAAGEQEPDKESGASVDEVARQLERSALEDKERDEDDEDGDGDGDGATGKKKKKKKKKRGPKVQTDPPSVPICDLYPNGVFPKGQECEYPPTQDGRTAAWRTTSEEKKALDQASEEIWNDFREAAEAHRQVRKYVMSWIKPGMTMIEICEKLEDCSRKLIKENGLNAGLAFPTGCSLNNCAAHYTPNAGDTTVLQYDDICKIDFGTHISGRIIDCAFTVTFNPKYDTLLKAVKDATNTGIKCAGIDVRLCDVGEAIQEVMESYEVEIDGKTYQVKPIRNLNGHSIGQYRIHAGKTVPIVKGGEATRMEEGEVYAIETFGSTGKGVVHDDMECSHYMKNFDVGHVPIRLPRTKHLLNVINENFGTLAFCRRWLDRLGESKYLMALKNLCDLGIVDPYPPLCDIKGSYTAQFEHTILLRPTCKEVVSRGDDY

Structure (SMILES) | IC50 [1] | IC50 [2] | Activity [3] | Activity [4] | Activity [5] | Activity [6]
OC[C@@H]1[C@@H](O)[C@H](O)[C@@H](O)CN1CCCCCCCCOc1cccc(-c2cnn[nH]2)c1 | 1.15 µM | 105 µM | – | – | – | –
OC[C@H]1NC[C@H](O)[C@@H](O)[C@@H]1O | – | – | inactive | – | – | –
OC[C@@H]1[C@@H](O)[C@H](O)[C@@H](O)CN1CCCCCCOc1cccc(-c2cnn[nH]2)c1 | 2.41 µM | 610 µM | – | inactive | – | –
COc1cccc(-c2cnn[nH]2)c1 | – | 347 µM | – | – | inactive | Active
OC[C@@H]1[C@@H](O)[C@H](O)[C@@H](O)CN1CCCCOc1cccc(-c2cnn[nH]2)c1 | 6.07 µM | 797 µM | – | inactive | – | –
